Key:
[1] = test system: humans; conditions: up to 1000 mg daily for several months; cited from earlier work
[2] = test system: rats; conditions: cited from earlier work
[3] = Pharmacokinetics and bioavailability of ProFine ingredients; type: in vivo, Sprague-Dawley rats; conditions: ProFine 100 mg/kg oral gavage, rat plasma
[4] = test system: C4-2 cells; experiment: MTS cell proliferation assay of in vitro cytotoxicity; type: cell-based; conditions: Homo sapiens, C4-2, 72 h, read-out: half minimal inhibitory concentration (IC50)
Procedure, shortened: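 AR-positive human prostate cancer C4-2 cells exposed for 72 hours to individual flavonoids or to a defined three-flavonoid mixture (molar ratio 1:1:2) across graded concentrations. Viability read by MTS cell proliferation assay; IC50 taken from the dose-effect curves. Data represent three or more independent experiments.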

O=c1c(O)c(-c2ccc(O)c(O)c2)oc2cc(O)cc(O)c12 [quercetin]
adverse effects of human daily intakes [1]: no adverse effects

O=c1cc(-c2ccc(O)c(O)c2)oc2cc(O)cc(O)c12 [luteolin]
acute oral toxicity (LD50) [2]: > 5000 mg/kg | maximum plasma concentration [3]: 0.44 µM | IC50 [4]: 114 µM
